# Sampled rows, rich in hits. Any-hit rate of the full collection: about 2.2%.
# RBBP9 inh = blocks human serine hydrolase RBBP9 | 220,000 tested, 0.2% active | inhibition, % at 7.94 µM | AID 1515 | O75884 | recombinant RBBP9, FP-Rh probe fluorescence polarization;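 active = inhibition above the campaign mean of all tested compounds plus 3 SD, cut at about 14% in these data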;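 also: plate controls were DMSO wells with RBBP9 for no effect and wells lacking RBBP9 protein for full effect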
# Target sequence (O75884 whole entry, looked up): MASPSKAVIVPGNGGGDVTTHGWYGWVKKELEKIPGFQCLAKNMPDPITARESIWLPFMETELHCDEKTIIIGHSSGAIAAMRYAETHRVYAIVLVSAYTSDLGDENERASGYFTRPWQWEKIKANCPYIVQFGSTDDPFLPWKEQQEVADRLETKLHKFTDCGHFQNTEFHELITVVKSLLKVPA
#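 Measured by: FP readout at 525/598 nm; material: recombinant human RBBP9; also added: Serine-hydrolase probe FP-Rh, 375 nM pre-mixing; medium: Tris buffer pH 8.0, NaCl, Pluronic; replication: one well per compound; doses: one concentration, 7.94 µM nominal, 0.794% DMSO; timing: preincubation 30 min plus labeling 45 min at 25 °C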
# Wee1 degr inh = inhibitors of human Wee1 degradation; P30291; reporter increase, % at 5 µM; 220,000 tested, 1.2% active; HeLa Luc-Wee1K328M stability, luciferase luminescence; 100% = proteasome inhibitor MG132 effect;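 active = activation above the mean of all tested compounds plus 3 SD, set per screening run, cut at about 8.8% in these data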;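 also: cells exposed to compound for 20 h before luminescence read; 0% = DMSO alone and 100% = MG132 at 30 µM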
# PKD1 inh = inhibitors of human PKD1 kinase | PKD1 kinase fluorescence polarization assay | inhibition, % (test concentration not listed) | 200,000 tested, 0.056% active; in the data active = inhibition above about 50%
# p97 ATPase inh = human p97 ATPase inhibition | recombinant p97 ATPase, Kinase-Glo ATP luminescence, 3 h | 220,000 tested, 0.42% active | inhibition, % at 8 µM | AID 1481; in the data active = inhibition above about 15%;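 also: 0% = DMSO vehicle and 100% = wells lacking enzyme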
# Redox H2O2 prof = compounds producing H2O2 with reducing agent – biochemical, NIH compound library profiling, artefact control for MLSCN library redox annotation, primary screen. DTT-dependent redox cycling H2O2, phenol red/HRP absorbance; 100% = 100 µM peroxide control, 0% = buffer. activation, % at 10 µM. 200,000 tested, 0.03% active;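 active = activation of at least 50% relative to the plate's high and low controls in the primary single-dose screen; inactive = activation below 50%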;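 also: compound incubated with DTT at 0.8 mM final as the reducing agent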
# Arbovirus inh = blocks arbovirus infection. AID 1251. inhibition, % at 10 µM. arbovirus infection cell-based antiviral screen. 200,000 tested, 0.37% active; in the data active = inhibition above about 30%
# Numbers without * were called inactive; . = no result given.
SMILES,RBBP9 inh,Wee1 degr inh,PKD1 inh,p97 ATPase inh,Redox H2O2 prof,Arbovirus inh
Cc1cccc(CN2C(=O)CCSc3ccc(Cl)cc32)c1,-5,0,4,-3,2,1
COC(=O)C(CC(C)C)NC(=O)/C=C/c1ccccc1Cl (stereo unspecified),-6,10*,-4,2,0,-13
COc1cccc(C2CC(c3ccc(Br)cc3)=NN2C(=O)c2ccncc2)c1OC (stereo unspecified),2,9.0*,-1,-2,0,-18
CCOC(=O)c1ccc(NC(=O)Cn2nnc(-c3ccc(F)cc3)n2)cc1,-7,0,15,2,-2,1
CCOc1ccc(-c2csc(NC(=O)CSCC(=O)O)n2)c2ccccc12,-11,-2,0,-1,0,32*
CC(C)(C)NC(=O)CSCc1ccc(Br)cc1,-3,0,-9,2,-1,0
O=C(/C=C/c1ccco1)Nc1sc2c(c1C(=O)O)CCC2,-7,-1,-5,7,2,73*
COc1ccc(-c2noc(Cc3ccccc3OC)n2)cc1,-1,8.9*,5,-2,1,-4
Cc1cc(NC(=O)c2ccccc2)sc1C,-7,6,-3,-22,0,-7
CCCCCCc1cc2cc(C(=O)Nc3ccccc3OC)c(=O)oc2cc1O,2,-3,-3,3,0,80*
O=C(NCc1ccc2c(c1)OCO2)C1CCC(=O)N1C1CCCC1 (stereo unspecified),-2,1,-8,1,0,5
N#Cc1ccc(C(=O)Nc2nnc(-c3ccccn3)o2)cc1,-7,9.4*,0,-4,1,-4
Cc1ccc(CSCc2nc3ccccc3[nH]2)cc1,3,2,-4,4,0,36*
Cc1c(C(=O)Nc2cccc([N+](=O)[O-])c2)csc1-c1ccccc1,1,10*,-10,5,2,-8
O=Cc1c(OCc2ccccc2)ccc2ccccc12,-6,11*,4,3,-1,11
COc1cc(NS(=O)(=O)c2ccc(C)cc2)c2ncccc2c1,-5,0,8,2,-2,-38
Cc1nc2scc(-c3ccc(C(C)C)cc3)c2c(=O)n1N,-1,-2,4,-5,-1,7
Cc1ccc(CSc2nnc(NC(=O)C3COc4ccccc4O3)s2)cc1 (stereo unspecified),2,-1,-11,-1,-5,56*
CN(C)S(=O)(=O)c1cccc(NC(=O)c2ccc3nccnc3c2)c1,-14,-1,.,-3,.,.
Cc1ccc(C(C)C)c(OCC(=O)N2CCOCC2)c1,-7,9.2*,-3,-4,-1,-1
O=C(NCc1ccccc1)C1CCN(S(=O)(=O)N2CCOCC2)CC1,3,1,-14,-3,2,7
N#CC(C#N)=C1NC2(CCCC2)Cc2ccccc21,5,-3,-9,7,0,5
Cc1nc2ncccn2c1-c1csc(Nc2ccccc2)n1,-3,2,8,-1,0,-6
O=C(NC(=S)N(CC1CCC1)CC1CCCO1)c1cccc([N+](=O)[O-])c1 (stereo unspecified),-3,-4,-3,1,0,-7
Cc1ccc(-n2cccc2/C=C2/C(=N)N3C(=NC2=O)SN=C3S(C)(=O)=O)cc1,-12,-1,-4,8,0,47*
SMILES,RBBP9 inh,Wee1 degr inh,PKD1 inh,p97 ATPase inh,Redox H2O2 prof,Arbovirus inh
Cc1c(NC(=O)COC(=O)CCC(=O)c2ccc(Cl)cc2)c(=O)n(-c2ccccc2)n1C,-8,9.4*,-6,3,0,7
CC(C)CC(=O)N1CCN(S(=O)(=O)c2ccc3ccccc3c2)CC1,-3,-2,-6,3,0,6
Cc1cc(C)cc(NC(=O)N2c3ccccc3NC(=O)CC2C)c1 (stereo unspecified),3,9.6*,.,10,.,.
CCOc1ccccc1NC(=O)c1ccccc1-c1nc(-c2ccccc2OC)no1,-15,3,-21,-8,-2,-7
O=C(NC(=S)N1CCCCC1)c1csc([N+](=O)[O-])c1,-6,1,.,2,.,.
CCN(CC(=O)NC1CCS(=O)(=O)C1)S(=O)(=O)c1ccc(C)c(C)c1 (stereo unspecified),-5,0,-6,-3,0,-5
CN1C(=C2C(=O)OC(C)(C)OC2=O)Sc2ccccc21,-6,8.8*,7,2,1,-9
Cc1cc(C)cc(N(C(=O)C(F)(F)F)C(C(=O)NC2CCCCC2)c2cccs2)c1 (stereo unspecified),-4,11*,-19,3,2,9
COc1ccccc1C1CC(c2ccc(Br)cc2)=NN1C(=O)c1cccnc1 (stereo unspecified),-5,-2,2,4,0,-15
Cc1cccc(-c2noc(-c3cc4ccccc4oc3=O)n2)c1,3,1,2,1,-6,10
COCCCNC(=S)Nc1cccc2ncccc12,-2,9.2*,3,3,0,-3
CCOc1ccc(-n2c(=S)sc3c(=O)[nH]c(SCC(=O)C(C)(C)C)nc32)cc1,-5,3,1,-4,-1,33*
CN(CC(=O)Nc1ccc(N2CCOCC2)cc1)C(=O)CC(c1ccccc1)c1ccccc1,-2,10*,3,-3,-1,1
Cc1ccc(NC(=O)c2ccccc2)s1,2,9.7*,-1,-3,3,-9
COc1ccc(N2C(=O)C(=O)/C(=C(/O)c3ccc(C)cc3)C2c2cccnc2)cc1 (stereo unspecified),-3,10*,2,2,0,1
Cc1ccc(-c2ccc(/C=C3/NC(=O)NC3=O)o2)cc1[N+](=O)[O-],4,-3,2,4,0,-32
Cc1ccc(N2CN=c3s/c(=C\c4ccccn4)c(=O)n3C2)cc1,-2,3,0,3,0,2
CCOC(=O)Nc1c(Cl)n(C)c(=O)n(C)c1=O,9,3,.,4,.,.
C#CCSc1ncc(S(=O)(=O)c2ccccc2)c(=O)[nH]1,-7,1,-1,0,0,30*
Cc1nccn1-c1ccc(C=O)cc1,-4,-3,-7,0,-1,-3
COc1ccccc1N(/N=C1\Sc2ccccc2C1=O)C(C)=O,-8,3,.,15*,.,.
CC(=O)c1cccc(NC(=O)C(C)OC(=O)CNC(=O)c2ccc(C)s2)c1 (stereo unspecified),-1,9.2*,0,2,-1,7
Cc1cccc(N(CC(=O)NC2CCCC2)C(=O)CCCC(=O)Nc2ccccn2)c1,-6,0,-2,2,0,-3
N=c1n(CC(=O)c2ccc(Br)s2)c2ccccc2n1Cc1ccccc1,4,10*,.,10,.,.
CN(c1ccccc1)S(=O)(=O)c1cccc(NC(=O)CSc2n[nH]c(N)n2)c1,-9,1,.,2,.,.
CCOC(=O)c1csc(NC(=O)CCSc2ccccc2)n1,-9,-3,-5,-2,0,5
O=C(Oc1ccccc1N1C(=O)C2CCCCC2C1=O)c1ccccc1 (stereo unspecified),-2,3,-8,-6,-4,3
